About 660 (0.35%) of roughly 190,000 compounds were called active. What follows is part of a selection rich in actives, with near analogues and random picks from the rest. A number with no mark means an inactive call.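 Rule for the calls: active = activation factor of 2 or more at 20 µM; inactive = the rest.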

Mannose-6-phosphate isomerase (Homo sapiens), sequence (P34949 whole entry, looked up): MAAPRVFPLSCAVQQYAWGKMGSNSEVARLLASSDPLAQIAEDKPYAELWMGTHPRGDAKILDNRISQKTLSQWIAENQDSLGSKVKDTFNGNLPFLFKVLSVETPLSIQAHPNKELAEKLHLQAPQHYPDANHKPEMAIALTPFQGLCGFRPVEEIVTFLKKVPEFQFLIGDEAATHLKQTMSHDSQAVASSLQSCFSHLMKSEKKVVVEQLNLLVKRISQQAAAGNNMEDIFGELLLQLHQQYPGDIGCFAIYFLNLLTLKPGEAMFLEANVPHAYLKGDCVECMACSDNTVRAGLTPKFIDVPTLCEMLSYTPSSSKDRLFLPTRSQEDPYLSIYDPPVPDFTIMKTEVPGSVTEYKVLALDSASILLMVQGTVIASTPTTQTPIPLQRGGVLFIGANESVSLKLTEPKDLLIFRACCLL

In the experiment the target is Mannose-6-phosphate isomerase (Homo sapiens) (UniProt P34949). Put plainly: human PMI activators, high substrate, primary screen, biochemical, fluorescence intensity, near-saturating mannose 6-phosphate (AID 1216). The following applies: coupled PMI enzyme assay, resazurin fluorescence, 20 min; at 20 µM; hits give high values; 1 = untreated enzyme, 0 = substrate-free blank. The gist of the method:
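test system = human PMI in coupled enzyme assay | medium = HEPES-buffered pH 7.4 with magnesium and detergent | also added = 1.0 mM mannose-6-phosphate substrate with 0.22 mM NADP+ | compound = 20 µM single dose | times = 20 min incubation at room temperature | measured by = resorufin fluorescence (Ex 544/Em 590 nm) from resazurin via diaphorase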
For `S=c1[nH]nc(NCCc2ccccc2)s1`, the activation factor is 2.1 (active).

As for `O=C(CSc1nnc(-c2ccc([N+](=O)[O-])cc2)o1)Nc1ccccn1`, the activation factor was 1. For `O=C(O)c1ccc(N/N=C/c2ccc3ncccc3c2)cc1`, the activation factor was 2.3 (active). Turning to `S=c1[nH]nc(Nc2ccccc2)s1`, the activation factor was 2 (active). To `CCN(CC)CCN1C(=O)C(=O)/C(=C(/O)c2ccccc2)C1c1ccccc1F` (configuration not stated) belongs 1; to `O=C(N/C(=C\c1ccc(F)cc1)C(=O)N1CCCCCC1)c1ccccc1`, 0.9.

`CCN(C(=O)COC(=O)c1cc(NS(=O)(=O)c2ccc(Cl)c([N+](=O)[O-])c2)ccc1O)C1CCCCC1`: the activation factor is 0.9. Take `C=CCNC(=O)c1ccccc1NC(=O)c1ccc(Cl)c(S(=O)(=O)Nc2cccc(C)c2C)c1`: the activation factor was 1. To `Cc1cc(Cl)ccc1C(=O)C1CCCN(C(=O)CCN2CCCO2)C1` (configuration not stated) belongs 1.1; to `COc1ccc(N/N=C2/CCCCC2=O)cc1`, 2 (active); to `COc1ccc(-n2nc(C(=O)Nc3cc(OC)c(OC)c(OC)c3)c3ccccc3c2=O)c(OC)c1`, 0.9.

Turning to `Cc1ccc(N2C(=O)C3CC3C2=O)cc1` (configuration not stated), the activation factor is 1. On to `Cc1ccc(-c2nc(C)sc2CC(=O)OCC(=O)Nc2c(F)cccc2F)cc1`, for which the activation factor was 0.9. Take `O=C(NNC(=O)c1ccccc1[N+](=O)[O-])Nc1ccccc1C(F)(F)F`: the activation factor is 1. The value for `CCn1c(N)c(Br)c(=O)[nH]c1=O` was 1.1; that for `O=C(NNc1cc(Cl)ccc1Cl)c1cccnc1Cl` was 2 (active); that for `CCCCC(NS(=O)(=O)c1ccc(C)cc1)C(=O)Oc1ccc2c3c(c(=O)oc2c1)CCC3` (configuration not stated) was 0.9. Take `Nc1ncc(-c2cc3ccccc3oc2=O)s1`: the activation factor is 0.8. Turning to `COc1cccc(-n2cc3c(c2-c2ccccc2)c(=O)n(C)c(=O)n3C)c1`, the activation factor is 1. With `COc1cccc(CN2CCNC(=O)C2CC(=O)N(C)CCc2ccccn2)c1` (configuration not stated), the activation factor was 0.7. For the compound `Cc1ccnc(NC(=O)CCC(=O)N(CC(=O)NCc2ccccc2)Cc2ccco2)c1`, the activation factor is 0.9. `CCOC(=O)C1=C(C)NC(=O)NC1c1ccccc1` (configuration not stated): the activation factor was 1. Regarding `Cc1cc(C2=NNC(=Nc3ccc(S(=O)(=O)N4CCOCC4)cc3)SC2)c(C)n1CC1CCCO1` (configuration not stated), the activation factor was 2.1 (active). Turning to `COc1ccc(/C=C/C(=O)c2cc(Br)ccc(=O)c2O)cc1`, the activation factor was 2.1 (active). For the compound `CC(=O)Nc1sc2c(c1C(c1cccc(F)c1)N1CCN(CCO)CC1)CCCC2` (configuration not stated), the activation factor is 1.1. Turning to `COc1ccc(Br)cc1/C=N/n1c(C)nnc1C`, the activation factor was 1. The value for `O=C(/C=C\NCC(=O)c1ccccc1)c1ccccc1` was 2.5 (active); that for `O=C(NCc1ccccc1Cl)C1CCC(CNc2c(N3CCCCC3)c(=O)c2=O)CC1` (configuration not stated) was 1. With `Cc1nn(-c2ccc([N+](=O)[O-])cc2)c(N)c1-c1ccccc1`, the activation factor was 1. To `CSc1cccc(NC(=S)N(Cc2ccccc2)Cc2ccccn2)c1` belongs 0.9; to `Cc1cc(C)c(OCCN2CC(C)OC(C)C2)c(Br)c1` (configuration not stated), 0.9. `CN(C)CCCSc1ccccc1NC(=O)/C=C/c1ccccc1`: the activation factor was 1.

In the case of `COc1ccc(Cc2nnc(SC)[nH]c2=O)cc1`, the activation factor was 2 (active).

`CCOC(=O)C1=C(C)NC(C)=C(C(=O)OCC)C1c1ccccn1`: the activation factor was 1. With `Cc1ccc(N/C=C/C(=O)c2ccccc2)cc1C`, the activation factor was 1.1. To `CCC(=O)NC(=Nc1nc2ccccc2s1)NC(=O)CC` belongs 1.1; to `O=C(Nc1cccnc1)c1cc2cc(Br)ccc2oc1=O`, 1.1. As to `COc1ccccc1NC(=S)N1CCN(C(c2ccccc2)c2ccccc2)CC1`, the activation factor is 1.

As to `CCOC(=O)N1CCN(C(=O)Cn2cnc3ccccc3c2=O)CC1`, the activation factor is 1. To `O=c1[nH]cnc2c1c(-c1ccccc1)cn2-c1ccc(F)cc1` belongs 1; to `CS(=O)(=O)N(CC(=O)NC1CCCC1)Cc1ccc(F)cc1`, 1; to `COc1ccc(C(=O)Nc2ccc(F)cc2F)cc1`, 2 (active). The value for `O=C(O)c1ccc(N/N=C/c2cn(-c3ccccc3)nc2-c2cccs2)cc1` was 1.7; that for `Cc1cc(OCCCN2CCN(Cc3ccccc3)CC2)ccc1[N+](=O)[O-]` was 1. The value for `O=C(COc1ccc(-c2ccccc2)cc1)NN=C1CCCC1` was 1; that for `O=C(COC(=O)c1ccc(F)cc1)Nc1nc2ccc([N+](=O)[O-])cc2s1` was 1.

Take `S=C(c1ccc(-c2ccccc2)o1)N1CCCCC1`: the activation factor was 0.9. The value for `CCc1cc2cc(OC)ccc2nc1SCC(=O)Nc1cc(OC)c(OC)cc1C(=O)O` was 0.8; that for `O=C(/C=C/NCc1ccc(F)cc1)c1ccccc1` was 1; that for `CCOc1ccc(C2c3[nH]c4ccccc4c3CCN2Cc2cn(CC)nc2C)cc1` (configuration not stated) was 0.8.

As for `CC(C)C(=O)Nc1ccc2oc(=O)ccc2c1`, the activation factor was 1. Consider `O=C(c1cn(-c2ccccc2)nc1-c1cc2ccccc2oc1=O)N1CCOCC1`, for which the activation factor is 1. To `Cn1nc(-c2ccccc2)c(CO)c1Sc1ccccc1` belongs 1. `COC(=O)c1sc2[nH]c(=S)n(N)c(=O)c2c1C`: the activation factor was 2 (active). In the case of `Cc1c(-c2cccc(Cl)c2)nc2ccccc2c1C(=O)OCC(=O)N(C)C1CCS(=O)(=O)C1` (configuration not stated), the activation factor was 1. `CS/C(=C\[N+](=O)[O-])Nc1ccc(C)cc1`: the activation factor is 1.

Turning to `COc1ccc(CNc2c(CO)cnc3c2cnn3C)cc1`, the activation factor was 1. With `O=C(CNC(=O)c1cc(=O)[nH]c2ccccc12)Nc1ccc(F)c(F)c1`, the activation factor was 0.9. For `CC(CC(=O)Nc1ccccc1)n1ccnc1` (configuration not stated), the activation factor is 1. With `O=C(CN1CCN(CC(=O)Nc2ccc3c(c2)OCO3)CC1)Nc1ccc(F)cc1`, the activation factor is 1. Turning to `S=c1ccc2ccccc2[nH]1`, the activation factor was 2.8 (active). In the case of `O=C(CSc1ncccn1)NCCc1ccccc1`, the activation factor is 1. The value for `CCOC(=O)C1=C(C)NC(SC)=NC1c1ccccc1` (configuration not stated) was 2.7 (active); that for `Cc1cc(/C=C2/NC(=O)NC2=O)c(C)n1-c1cccnc1` was 0.9. As to `COc1ccc(N2CCN(C(=O)CCSCc3ccccc3F)CC2)cc1`, the activation factor is 0.9. On to `Cc1scc(C(=O)NNC(=S)NCc2ccccc2)c1C`, for which the activation factor is 1.1.

With `COc1ccc(-c2c3c(=O)n(C)c(=O)n(C)c3cn2NC(C)=O)cc1`, the activation factor was 2 (active).

As for `COC(=O)c1nc(NC(=O)c2ccc(F)cc2)n[nH]1`, the activation factor was 1. The value for `O=C(Nc1ccc([N+](=O)[O-])cc1)C1CC12CCC2` (configuration not stated) was 1.1; that for `Cc1cccc(C)c1NC(=S)N(Cc1cccnc1)Cc1ccccc1Cl` was 0.8. The value for `Cc1nc(C)c(-c2csc(NCCc3ccccc3)n2)s1` was 1. On to `Cc1cccc(C)c1NC(=O)c1ccc(CN2CCc3ccccc3C2)cc1`, for which the activation factor is 1.

In the case of `C/C=C/C=C/C(=O)OCC(=O)Nc1ccc(Cl)cc1`, the activation factor was 1. To `COc1ccc(CNC2CCCCC2)cc1` belongs 1; to `COc1ccccc1CC(=O)Nc1ccc(F)cc1F`, 1; to `C=CCn1c(C)cc(C2=NNC(=NCC)SC2)c1C`, 1.1. To `CCC(CC)C(=O)Nc1ccc(S(=O)(=O)Nc2nccs2)cc1` belongs 0.9. Regarding `O=C(/C=C/c1ccc(Cl)c([N+](=O)[O-])c1)c1cccnc1`, the activation factor is 1.1.

As for `O=C(OCc1ccc([N+](=O)[O-])cc1)c1ccccn1`, the activation factor is 0.9. To `CC(C)N(C(=O)Cn1cc(SCC(=O)N2CCCC2)c2ccccc21)C(C)C` belongs 1. To `Cc1cc(C)c2nc(SCC(=O)N(C)C3CCS(=O)(=O)C3)cc(C)c2c1` (configuration not stated) belongs 2 (active); to `COc1ccccc1N1N=C(c2cccs2)CC1c1ccccc1` (configuration not stated), 1.2. As to `Cn1cc(C(=O)NCc2ccccc2F)cn1`, the activation factor was 1. The value for `O=[N+]([O-])c1ccc(N2CCN(S(=O)(=O)c3ccccc3)CC2)cc1N1CCc2ccccc2C1` was 0.9; that for `Cc1ccc(N/N=C2\COC(C)(C)CC2=O)cc1` was 1.9.

Regarding `COC(=O)C(NS(=O)(=O)c1ccc(F)cc1)c1ccccc1` (configuration not stated), the activation factor was 0.9. To `O=C(NNC1CC(=O)N(c2cccc(Cl)c2)C1=O)c1cccnc1` (configuration not stated) belongs 1.2. On to `O=C(NCc1ccccc1Cl)C1CCCO1` (configuration not stated), for which the activation factor was 1. The value for `Cc1cccc(N=C2NC(=O)/C(=C/c3cn(C)c4ccccc34)S2)c1` was 0.9; that for `CCOC(=O)C1=C(CN2CCCCCC2)NC(=O)NC1c1cccc([N+](=O)[O-])c1` (configuration not stated) was 0.9; that for `CCO[C@@H]1OC(C(=O)NCc2nc3ccccc3[nH]2)=C[C@H](C2CCCCC2)[C@H]1CCCO` was 0.9. The value for `Cc1ccc(N(CCC(=O)O)S(=O)(=O)c2cccc(C(F)(F)F)c2)cc1` was 1.1; that for `C(=N/Nc1cc(N2CCOCC2)nc(N2CCOCC2)n1)/c1ccccc1` was 0.4. To `CC(=O)c1cc(C#N)c(N2CC(C)OC(C)C2)nc1C` (configuration not stated) belongs 1; to `Cc1ccc(NC(=O)NC(=O)N(C2CCCCC2)S(=O)(=O)c2ccccc2)cc1`, 0.9. With `Cc1cc(C(=O)COC(=O)C2CC2)c(C)n1-c1ccc(F)cc1`, the activation factor is 0.9. The value for `COC(=O)C(=Nc1ccccc1)/C(C(=O)C(=O)N(C)c1ccccc1)=C(\O)c1ccc(Cl)cc1` was 0.8. To `CC(NC(=O)C(=O)N/N=C/c1ccc(Cl)cc1)c1ccccc1` (configuration not stated) belongs 1.1; to `Cc1ccc2nc(NCCCNC(=O)c3cnccn3)c(C#N)cc2c1`, 0.9; to `COc1ccccc1NC(=O)C1=C(C)Nc2nc3ccccc3n2C1c1cccs1` (configuration not stated), 1. The value for `CCOC(=O)c1[nH]ncc1CN1CCCC(C(=O)c2ccc(OC)cc2C)C1` (configuration not stated) was 1.1.

`Cc1ccc(/C(N)=N/OC(=O)COc2ccc(Cl)c(C)c2)cc1`: the activation factor is 1.

(Values after PubChem BioAssay AID1216 (Sanford-Burnham Center for Chemical Genomics, 2008).)
